Experiment [1] has as its target T1, Mineralocorticoid receptor (Rattus norvegicus) (UniProt P22199).
T1 sequence (whole entry): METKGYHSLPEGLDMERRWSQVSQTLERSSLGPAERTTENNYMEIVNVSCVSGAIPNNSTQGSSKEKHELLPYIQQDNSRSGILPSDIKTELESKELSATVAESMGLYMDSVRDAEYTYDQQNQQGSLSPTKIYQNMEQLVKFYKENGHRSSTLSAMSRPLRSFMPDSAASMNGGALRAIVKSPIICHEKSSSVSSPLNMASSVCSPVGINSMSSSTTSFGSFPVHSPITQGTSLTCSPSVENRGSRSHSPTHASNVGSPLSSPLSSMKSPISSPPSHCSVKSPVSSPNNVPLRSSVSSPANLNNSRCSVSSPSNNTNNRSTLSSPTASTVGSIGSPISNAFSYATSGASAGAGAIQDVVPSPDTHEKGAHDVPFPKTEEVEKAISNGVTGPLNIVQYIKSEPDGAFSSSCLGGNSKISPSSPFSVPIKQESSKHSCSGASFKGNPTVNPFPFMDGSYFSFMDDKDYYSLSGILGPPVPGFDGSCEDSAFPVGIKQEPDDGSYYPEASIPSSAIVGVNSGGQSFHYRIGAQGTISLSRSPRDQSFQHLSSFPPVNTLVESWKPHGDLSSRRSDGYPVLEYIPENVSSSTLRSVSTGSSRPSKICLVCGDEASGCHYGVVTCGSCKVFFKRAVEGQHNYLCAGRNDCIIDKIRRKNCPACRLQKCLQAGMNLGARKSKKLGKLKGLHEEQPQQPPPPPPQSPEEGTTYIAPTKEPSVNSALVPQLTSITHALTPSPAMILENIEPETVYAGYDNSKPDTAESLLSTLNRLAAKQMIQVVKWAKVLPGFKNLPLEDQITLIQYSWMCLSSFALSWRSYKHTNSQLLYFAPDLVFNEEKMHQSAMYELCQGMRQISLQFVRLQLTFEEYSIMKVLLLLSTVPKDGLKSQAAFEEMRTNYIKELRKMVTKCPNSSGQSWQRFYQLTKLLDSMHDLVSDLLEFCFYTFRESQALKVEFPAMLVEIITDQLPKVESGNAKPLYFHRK
Kind of experiment: Displacement of [3H]aldosterone from mineralocorticoid receptor. Summed up:
(§1)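 Competition binding against [3H]aldosterone at the mineralocorticoid steroid-receptor complex. Each spirolactone competitor was tested at 8 × 10^-8 M, with unlabeled aldosterone at the same concentration as reference. Incubation ran 40 min at 25 °C. Labeled aldosterone still receptor-bound afterwards was measured, and binding affinity was expressed relative to aldosterone.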

Experiment [2] deals with T1, Mineralocorticoid receptor (Rattus norvegicus). As to the kind of experiment: Ratio of [3H]aldosterone binding with 8*10e-8 M aldosterone to [3H]aldosterone binding with 8*10e-8 M competitor at Mineralocorticoid receptor. Summed up:
as §1

This is an account of results in ChEMBL document CHEMBL1121702, “A structure-activity relationship study of spirolactones. Contribution of the cyclopropane ring to antimineralocorticoid activity” (J Med Chem, 1981).

In experiment [1], `CC12C(=CC(=O)C3CC31)[C@@H]1C[C@@H]1C1C2CCC2(C)C1CCC21CCC(=O)O1` (some centres undefined) returned a Binding of 55%. Also, the Relative binding affinity in experiment [2] amounted to 0.14.
On the same counts, the results for `CC12CCC(=O)C=C1[C@H]1C[C@H]1C1C2CCC2(C)C1CCC21CCC(=O)O1` (some centres undefined) are 66% and 0.12.
On the same counts, the results for `C[C@]12C=CC(=O)C=C1CCC1C2CC[C@@]2(C)C1CC[C@@]21CCC(=O)O1` (some centres undefined) are 53.5% and 0.15.
`CC12C=CC(=O)C=C1[C@H]1C[C@H]1C1C2CCC2(C)C1CCC21CCC(=O)O1` (some centres undefined) yielded a Binding in experiment [1] of 53%. Further, the Relative binding affinity in experiment [2] was 0.15.
On the same counts, the results for `CC12C(=CC(=O)C3CC31)[C@H]1CC1C1C2CCC2(C)C1CCC21CCC(=O)O1` (some centres undefined) are 77.6% and 0.1.
The corresponding values for `C[C@]12CCC(=O)C=C1CC[C@@H]1[C@@H]2[C@@H](O)C[C@]2(C=O)[C@@H](C(=O)CO)CC[C@@H]12` are 7.8% and 1.
On the same counts, the results for `C[C@]12CCC(=O)C=C1C=C[C@@H]1[C@@H]2CC[C@@]2(C)[C@H]1CC[C@@]21CCC(=O)O1` are 60% and 0.13.
For the molecule `C[C@]12CCC(=O)C=C1CC[C@@H]1[C@@H]2CC[C@@]2(C)[C@H]1CC[C@@]21CCC(=O)O1`, the Binding in experiment [1] turned out to be 36%. The Relative binding affinity in experiment [2] came to 0.22.
The corresponding values for `CC12CCC(=O)C=C1[C@@H]1C[C@@H]1C1C2CCC2(C)C1CCC21CCC(=O)O1` (some centres undefined) are 31.7% and 0.25.
On the same counts, the results for `CC(=O)S[C@@H]1CC2=CC(=O)CC[C@]2(C)[C@H]2CC[C@@]3(C)[C@@H](CC[C@@]34CCC(=O)O4)[C@H]12` are 32.2% and 0.24.
On the same counts, the results for `CC12C=CC(=O)C=C1C=CC1C2CCC2(C)C1CCC21CCC(=O)O1` (centres undefined) are 76.6% and 0.1.
Consider `CC12C=CC(=O)C=C1[C@H]1CC1C1C2CCC2(C)C1CCC21CCC(=O)O1` (some centres undefined), for which, in experiment [1], the Binding came to 77%. The Relative binding affinity in experiment [2] is 0.1.
